We go through three compounds from ChEMBL document CHEMBL1125707, “Dexamethasone 21-(beta-isothiocyanatoethyl) thioether: a new affinity label for glucocorticoid receptors” (J Med Chem, 1991).

Assay [1] deals with T1, Glucocorticoid receptor (Rattus norvegicus) (UniProt P06536).
T1 sequence (whole entry): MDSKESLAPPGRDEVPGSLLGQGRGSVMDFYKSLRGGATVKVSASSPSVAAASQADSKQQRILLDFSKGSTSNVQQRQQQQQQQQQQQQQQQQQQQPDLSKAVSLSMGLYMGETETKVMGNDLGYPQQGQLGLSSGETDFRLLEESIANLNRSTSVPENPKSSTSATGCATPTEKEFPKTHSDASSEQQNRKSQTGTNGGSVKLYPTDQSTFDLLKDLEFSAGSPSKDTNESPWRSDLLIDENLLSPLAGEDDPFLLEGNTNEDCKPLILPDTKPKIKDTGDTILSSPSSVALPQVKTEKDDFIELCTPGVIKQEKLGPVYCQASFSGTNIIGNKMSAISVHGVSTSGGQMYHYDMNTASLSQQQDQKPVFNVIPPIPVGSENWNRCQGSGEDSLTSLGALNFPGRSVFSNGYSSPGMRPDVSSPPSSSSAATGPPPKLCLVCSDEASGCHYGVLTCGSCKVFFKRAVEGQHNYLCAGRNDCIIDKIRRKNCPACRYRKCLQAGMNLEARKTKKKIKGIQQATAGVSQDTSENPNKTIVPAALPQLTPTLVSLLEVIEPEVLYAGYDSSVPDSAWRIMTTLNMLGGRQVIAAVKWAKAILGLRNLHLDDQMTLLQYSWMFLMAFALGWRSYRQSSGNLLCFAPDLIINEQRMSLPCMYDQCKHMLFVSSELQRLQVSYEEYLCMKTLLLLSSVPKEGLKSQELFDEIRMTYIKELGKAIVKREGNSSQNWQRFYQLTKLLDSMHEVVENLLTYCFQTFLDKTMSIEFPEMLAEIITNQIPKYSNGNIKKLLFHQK
Kind of assay: Dex-NCS incubation on the subsequent inhibition of exchange binding with [3H]dexamethasone measured at pH 7.6 at 1h. The conditions noted are these: concentration not given here. In outline:
(§1)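 Crude HTC cytosol receptors in TAPS buffer were preincubated 3 h at 0 °C with Dex-NCS (290 or 580 nM) or cortisol (60 or 120 nM). Activated charcoal then removed free steroid and inactivated steroid-free receptors. Cytosol was adjusted to 1.9×10^-8 M [3H]Dex ± 575-fold unlabeled Dex and incubated for the stated times at 0 °C, final pH 8.8 or 7.6. Bound steroid was charcoal-separated; specific = total − nonspecific. Cortisol preincubation defined exchangeable binding. Run in duplicate; mean (SD, n).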

The target of assay [2] is T1, Glucocorticoid receptor (Rattus norvegicus). Kind of assay: Dex-NCS incubation on the subsequent inhibition of exchange binding with [3H]Dexamethasone measured at pH 7.6 at 20h. The conditions noted are these: concentration not given here. Put shortly:
as §1

Assay [3] has the same target. Kind of assay: Dex-NCS incubation on the subsequent inhibition of exchange binding with [3H]dexamethasone measured at pH 7.6 at 3h. Conditions: concentration not given here. In outline: as §1
Assay [4] has the same target. Kind of assay: Dex-NCS incubation on the subsequent inhibition of exchange binding with [3H]dexamethasone measured at pH 7.6 at 5h. The conditions noted are these: concentration not given here. In outline: as §1
For assay [5] the target is unchanged. Description: Dex-NCS incubation on the subsequent inhibition of exchange binding with [3H]dexamethasone measured at pH 8.8 at 1h. The conditions noted are these: concentration not given here. In outline: as §1
Assay [6] shares this target. Description: Dex-NCS incubation on the subsequent inhibition of exchange binding with [3H]dexamethasone measured at pH 8.8 at 3h. Conditions: concentration not given here. In outline: as §1
For assay [7] the target is unchanged. Kind of assay: Dex-NCS incubation on the subsequent inhibition of exchange binding with [3H]dexamethasone measured at pH 8.8 at 5h. The conditions noted are these: concentration not given here. Put shortly:
as §1

Assay [8] shares this target. Description: Relative affinity [Ka compound/Ka Dex] for glucocorticoid receptors in cell-free competition assay. Put shortly: (§2)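 Competition with [3H]Dex for glucocorticoid receptors, in HTC cell cytosol (0 °C) or in intact HTC cells (30 min, 37 °C). Relative affinity is the ratio of Dex to steroid concentrations giving 50% inhibition of [3H]Dex binding, corrected by the Rodbard method for partial receptor occupancy by uncompeted [3H]Dex. Averages of 2–4 experiments.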

For assay [9] the target is unchanged. Description: Relative affinity [Ka compound/Ka Dex] for glucocorticoid receptors in whole-cell competition assay. In outline:
as §2

Assay [10] has as its target Glucocorticoid receptor (Rattus norvegicus) (UniProt P06536). The conditions noted are these: filed as partial agonist.

As to `C[C@@H]1CC2C3CCC4=CC(=O)C=C[C@]4(C)[C@@]3(F)[C@@H](O)C[C@]2(C)[C@@]1(O)C(=O)CSCCN=C=S` (some centres not stated), the inhibition in [1] worked out at 63.2%; in assay [2] it was 45.7%; in [3], 60.5%; in [4], 56.6%; in [5] it was 43.8%; in assay [6], 37%. The inhibition in assay [7] stood at 34.1%.

For `C[C@@H]1CC2C3CCC4=CC(=O)C=C[C@]4(C)[C@@]3(F)[C@@H](O)C[C@]2(C)[C@@]1(O)C(=O)COC(=O)c1c(C(F)(F)F)cccc1C(F)(F)F` (some centres not stated), the Relative affinity in [8] was found to be 0.079; in [9] it was 0.0087.

On to `C[C@@H]1CC2C3CCC4=CC(=O)C=C[C@]4(C)[C@@]3(F)[C@@H](O)C[C@]2(C)[C@@]1(O)C(=O)CBr` (some centres not stated), for which the Relative affinity in assay [8] worked out at 0.021; in assay [9] it was 0.063. In [10], the Agonist entry is “Partial agonist”.

Usually inhibition stands for the drop in the measured response relative to a control, in per cent.
